{"source": "ChEMBL document CHEMBL1145095", "about": "“New bivalent PKC ligands linked by a carbon spacer: enhancement in binding affinity” (J Med Chem, 2003)", "key": {"[1]": {"target": "T1, Protein kinase C delta type (Mus musculus, UniProt P28867)", "T1 sequence (P28867 whole entry, the tested form may be a part)": "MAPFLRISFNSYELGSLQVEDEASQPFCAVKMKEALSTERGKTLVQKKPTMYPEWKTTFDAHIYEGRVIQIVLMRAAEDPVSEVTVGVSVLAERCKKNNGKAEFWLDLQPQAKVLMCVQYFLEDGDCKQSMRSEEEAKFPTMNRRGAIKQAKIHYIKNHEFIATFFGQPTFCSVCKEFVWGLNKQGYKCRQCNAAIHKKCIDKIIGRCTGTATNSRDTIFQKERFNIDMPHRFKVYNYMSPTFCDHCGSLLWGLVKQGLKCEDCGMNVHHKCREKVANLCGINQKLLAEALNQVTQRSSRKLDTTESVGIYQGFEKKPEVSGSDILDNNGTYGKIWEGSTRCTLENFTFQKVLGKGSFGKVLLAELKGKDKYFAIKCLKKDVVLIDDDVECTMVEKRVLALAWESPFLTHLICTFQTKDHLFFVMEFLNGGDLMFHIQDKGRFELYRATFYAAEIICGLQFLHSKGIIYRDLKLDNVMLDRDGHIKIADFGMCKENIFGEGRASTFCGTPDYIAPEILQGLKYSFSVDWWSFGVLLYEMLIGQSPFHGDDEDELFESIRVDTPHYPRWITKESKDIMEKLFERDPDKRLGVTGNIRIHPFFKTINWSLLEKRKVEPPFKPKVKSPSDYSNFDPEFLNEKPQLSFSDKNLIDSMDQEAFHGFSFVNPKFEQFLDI", "assay": "Tested for ability to displace […] phorbol 12,13- dibutyrate binding from recombinant C1b domain of murine Protein kinase C delta in presence of [Ca2+]"}, "[2]": {"target": "T1, Protein kinase C delta type", "assay": "Tested for ability to displace […] phorbol 12,13- dibutyrate binding from recombinant murine Protein kinase C delta in presence of [Ca2+]"}, "[3]": {"target": "T2, Protein kinase C beta type (Homo sapiens, UniProt P05771)", "T2 sequence (P05771 whole entry)": "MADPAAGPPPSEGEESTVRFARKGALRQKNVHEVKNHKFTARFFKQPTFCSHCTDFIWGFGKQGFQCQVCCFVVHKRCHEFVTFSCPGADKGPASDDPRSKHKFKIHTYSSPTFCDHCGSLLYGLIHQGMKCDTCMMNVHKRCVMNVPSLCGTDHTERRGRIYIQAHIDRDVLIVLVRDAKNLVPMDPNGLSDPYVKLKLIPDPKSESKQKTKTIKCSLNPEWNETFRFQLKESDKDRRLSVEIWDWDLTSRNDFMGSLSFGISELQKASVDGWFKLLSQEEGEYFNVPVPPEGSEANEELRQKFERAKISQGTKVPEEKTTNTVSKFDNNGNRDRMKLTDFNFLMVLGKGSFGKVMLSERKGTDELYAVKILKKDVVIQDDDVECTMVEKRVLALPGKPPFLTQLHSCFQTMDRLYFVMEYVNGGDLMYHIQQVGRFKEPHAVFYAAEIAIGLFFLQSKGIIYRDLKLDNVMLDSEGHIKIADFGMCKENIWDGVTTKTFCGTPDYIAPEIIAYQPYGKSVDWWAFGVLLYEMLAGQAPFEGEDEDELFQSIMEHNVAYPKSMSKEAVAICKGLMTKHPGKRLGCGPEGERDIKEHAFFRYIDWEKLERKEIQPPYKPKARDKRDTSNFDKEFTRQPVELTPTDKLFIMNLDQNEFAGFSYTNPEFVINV", "assay": "Binding affinity for human PKC beta-1", "procedure,_shortened": "(§1)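 Ligand interaction with each PKC isozyme (α, δ, β1, γ or ε) was measured as competition by the nonradioactive ligand against [³H]PDBU binding to that isozyme, using an earlier published method. Affinities are expressed as Ki.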"}, "[4]": {"target": "T2, Protein kinase C beta type", "assay": "Inhibition of human PKC beta-1", "procedure,_shortened": "as §1"}, "[5]": {"target": "T3, Protein kinase C delta type (Homo sapiens, UniProt Q05655)", "T3 sequence (Q05655 whole entry)": "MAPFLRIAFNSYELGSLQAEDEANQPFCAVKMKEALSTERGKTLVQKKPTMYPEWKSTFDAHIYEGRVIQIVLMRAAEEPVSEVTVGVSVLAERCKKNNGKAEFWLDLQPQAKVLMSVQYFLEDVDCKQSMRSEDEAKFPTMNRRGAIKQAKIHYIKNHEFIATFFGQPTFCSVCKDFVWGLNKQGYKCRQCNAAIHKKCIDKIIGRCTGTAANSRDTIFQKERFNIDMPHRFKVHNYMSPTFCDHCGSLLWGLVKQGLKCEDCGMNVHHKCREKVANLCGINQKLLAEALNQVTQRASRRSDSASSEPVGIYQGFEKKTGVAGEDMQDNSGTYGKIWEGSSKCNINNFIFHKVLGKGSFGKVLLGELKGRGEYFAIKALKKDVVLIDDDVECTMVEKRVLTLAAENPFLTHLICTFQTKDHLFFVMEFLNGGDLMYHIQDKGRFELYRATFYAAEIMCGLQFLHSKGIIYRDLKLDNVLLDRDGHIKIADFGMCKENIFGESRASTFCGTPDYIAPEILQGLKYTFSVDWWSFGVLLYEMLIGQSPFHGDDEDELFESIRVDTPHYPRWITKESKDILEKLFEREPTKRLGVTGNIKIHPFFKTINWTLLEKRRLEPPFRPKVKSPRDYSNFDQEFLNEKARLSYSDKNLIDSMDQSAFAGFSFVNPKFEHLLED", "assay": "Binding affinity for human Protein kinase C delta", "procedure,_shortened": "as §1"}, "[6]": {"target": "T3, Protein kinase C delta type", "assay": "Inhibition of human Protein kinase C delta", "procedure,_shortened": "as §1"}, "[7]": {"target": "T4, Protein kinase C epsilon type (Homo sapiens, UniProt Q02156)", "T4 sequence (Q02156 whole entry)": "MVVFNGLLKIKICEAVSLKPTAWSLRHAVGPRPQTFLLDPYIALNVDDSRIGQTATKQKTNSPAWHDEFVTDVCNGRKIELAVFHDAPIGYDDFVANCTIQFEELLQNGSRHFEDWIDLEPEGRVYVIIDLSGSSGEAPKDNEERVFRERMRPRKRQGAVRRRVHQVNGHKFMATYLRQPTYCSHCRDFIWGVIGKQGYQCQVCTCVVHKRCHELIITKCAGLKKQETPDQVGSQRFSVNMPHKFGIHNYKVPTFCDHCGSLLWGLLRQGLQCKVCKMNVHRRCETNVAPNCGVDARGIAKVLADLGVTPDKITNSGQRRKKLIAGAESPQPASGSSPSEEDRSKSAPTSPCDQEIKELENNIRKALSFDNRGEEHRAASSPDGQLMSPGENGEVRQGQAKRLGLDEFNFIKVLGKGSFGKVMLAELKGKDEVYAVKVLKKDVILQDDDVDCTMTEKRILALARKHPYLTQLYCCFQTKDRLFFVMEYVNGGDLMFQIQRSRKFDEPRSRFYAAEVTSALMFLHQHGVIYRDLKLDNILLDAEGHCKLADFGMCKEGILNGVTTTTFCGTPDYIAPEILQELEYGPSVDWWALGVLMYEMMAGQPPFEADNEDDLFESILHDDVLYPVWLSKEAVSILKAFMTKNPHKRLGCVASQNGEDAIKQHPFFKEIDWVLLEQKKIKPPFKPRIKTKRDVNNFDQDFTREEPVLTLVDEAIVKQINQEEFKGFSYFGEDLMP", "assay": "Binding affinity for human Protein kinase C epsilon", "procedure,_shortened": "as §1"}, "[8]": {"target": "T4, Protein kinase C epsilon type", "assay": "Inhibition of human Protein kinase C epsilon", "procedure,_shortened": "as §1"}, "[9]": {"target": "T5, Protein kinase C gamma type (Homo sapiens, UniProt P05129)", "assay": "Binding affinity for human Protein kinase C gamma with [Ca2+]", "procedure,_shortened": "as §1"}, "[10]": {"target": "T5, Protein kinase C gamma type", "assay": "Inhibition of human Protein kinase C gamma with [Ca2+]", "procedure,_shortened": "as §1"}}}
{"smiles": "CC(C)[C@H]1C(=O)N[C@H](CO)Cc2cc(NC(=O)CCCCCCCCCCC(=O)Nc3ccc4c(c3)N(C)[C@@H](C(C)C)C(=O)N[C@H](CO)C4)ccc2N1C", "values": [{"measurement": "Ki", "setting": "[1]", "value": 0.48, "unit": "nM"}, {"measurement": "Ki", "setting": "[2]", "value": 1.31, "unit": "nM"}]}
{"smiles": "CC(C)[C@H]1C(=O)N[C@H](CO)Cc2cc(NC(=O)CCCCCCCCC(=O)Nc3ccc(O)c4ccccc34)ccc2N1C", "values": [{"measurement": "Ki", "setting": "[1]", "value": 4.4, "unit": "nM"}, {"measurement": "Ki", "setting": "[2]", "value": 21.6, "unit": "nM"}]}
{"smiles": "CC(C)[C@H]1C(=O)N[C@H](CO)Cc2cc(NC(=O)CCCCCCCCCCCCC(=O)Nc3ccc4c(c3)N(C)[C@@H](C(C)C)C(=O)N[C@H](CO)C4)ccc2N1C", "values": [{"measurement": "Kd", "setting": "[3]", "value": 0.19, "unit": "nM"}, {"measurement": "Ki", "setting": "[4]", "value": 1.42, "unit": "nM"}, {"measurement": "Kd", "setting": "[5]", "value": 1, "unit": "nM"}, {"measurement": "Ki", "setting": "[6]", "value": 2.12, "unit": "nM"}, {"measurement": "Ki", "setting": "[1]", "value": 0.33, "unit": "nM"}, {"measurement": "Ki", "setting": "[2]", "value": 0.78, "unit": "nM"}, {"measurement": "Kd", "setting": "[7]", "value": 0.37, "unit": "nM"}, {"measurement": "Ki", "setting": "[8]", "value": 0.55, "unit": "nM"}, {"measurement": "Kd", "setting": "[9]", "value": 0.16, "unit": "nM"}, {"measurement": "Ki", "setting": "[10]", "value": 1.5, "unit": "nM"}]}
{"smiles": "CC(C)[C@H]1C(=O)N[C@H](CO)C1c1ccc(OC(=O)CCCCCCCCCCC(=O)Oc2ccc([C@H]3[C@@H](C(C)C)C(=O)N[C@@H]3CO)c3ccccc23)c2ccccc12", "note": "(stereo not given in full)", "values": [{"measurement": "Ki", "setting": "[2]", "value": 44.8, "unit": "nM"}]}
{"smiles": "CC(C)[C@H]1C(=O)N[C@H](CO)Cc2cc(NC(=O)CCCCC(=O)Nc3ccc4c(c3)N(C)[C@@H](C(C)C)C(=O)N[C@H](CO)C4)ccc2N1C", "values": [{"measurement": "Ki", "setting": "[1]", "value": 16.8, "unit": "nM"}, {"measurement": "Ki", "setting": "[2]", "value": 67.8, "unit": "nM"}]}
{"smiles": "CC(C)[C@H]1C(=O)N[C@H](CO)Cc2cc(NC(=O)CCCCCCC(=O)Nc3ccc4c(c3)N(C)[C@@H](C(C)C)C(=O)N[C@H](CO)C4)ccc2N1C", "values": [{"measurement": "Ki", "setting": "[1]", "value": 30.6, "unit": "nM"}, {"measurement": "Ki", "setting": "[2]", "value": 170, "unit": "nM"}]}
{"smiles": "CC(C)[C@H]1C(=O)N[C@H](CO)Cc2cc(NC(=O)CCCCCCCCC(=O)Nc3ccc4c(c3)N(C)[C@@H](C(C)C)C(=O)N[C@H](CO)C4)ccc2N1C", "values": [{"measurement": "Ki", "setting": "[1]", "value": 1.27, "unit": "nM"}, {"measurement": "Ki", "setting": "[2]", "value": 5.75, "unit": "nM"}]}
{"smiles": "CC(C)[C@H]1C(=O)N[C@H](CO)Cc2cc(NC(=O)CCCCCCCCCCCCCCCCCCCCC(=O)Nc3ccc4c(c3)N(C)[C@@H](C(C)C)C(=O)N[C@H](CO)C4)ccc2N1C", "values": [{"measurement": "Ki", "setting": "[1]", "value": 0.11, "unit": "nM"}, {"measurement": "Ki", "setting": "[2]", "value": 0.38, "unit": "nM"}]}
{"smiles": "CC(C)[C@H]1C(=O)N[C@H](CO)Cc2cc(NC(=O)CCCCCCCCCCCCCCC(=O)Nc3ccc4c(c3)N(C)[C@@H](C(C)C)C(=O)N[C@H](CO)C4)ccc2N1C", "values": [{"measurement": "Ki", "setting": "[1]", "value": 0.14, "unit": "nM"}, {"measurement": "Ki", "setting": "[2]", "value": 0.36, "unit": "nM"}]}
